Hep lipid drop – hepatic lipid droplet formation modulation | AML12 mouse hepatocytes, oleate lipid droplets, BODIPY imaging | inhibition, % at 6.5 µM | hit rate 0.4% among 240,000;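 active = lipid droplet intensity inhibited by at least 50%, with more than 500 cells counted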
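Material – AML12 mouse liver cells · Also added – oleate loading, 100 µM · Compound dosing – 6.5 µM single-point dosing · Times – overnight treatment with compound plus oleate · Measured by – fluorescence imaging, 20x objective, two fields per well · Read-out – percent inhibition of filter-corrected integrated lipid droplet intensity per well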
MC4R antagonist – antagonists of human melanocortin 4 receptor (MC4R); P32245; MC4R-expressing cells, MTII-stimulated cAMP, LANCE TR-FRET; inhibition, % at 6.5 µM; hit rate 0.48% among 360,000;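 active = inhibition above its plate's cutoff, the mean of tested wells on that plate plus 3 SD, cut at about 29% in these data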
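System: U2OS cells stably expressing human melanocortin 4 receptor (MC4R). Reagent: Melanotan II challenge after compound preincubation. Doses: 6.5 µM. Times: 30-min compound, 1-h challenge, 1-h detection, room temperature. Measured by: TR-FRET with Eu-cAMP and labeled anti-cAMP, 671 nm. Replicates: singlicate.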
HTR2A ag – mouse HTR2A agonism via beta-arrestin recruitment. hit rate 0.66% among 360,000. P35363. CHO-K1 mHTR2A beta-arrestin complementation, luminescence; percent of 30 µM serotonin response. AID 624169. activation, % at 7.6 µM;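 active = activation above a run cutoff, the mean activation of all tested compounds plus 3 SD, cut at about 14% in these data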
NTR1 ag – NTR1 (human) agonism | AID 493036 | NTR1-U2OS beta-arrestin-GFP spot imaging, agonist mode | hit rate 0.17% among 330,000 | activation, % at 20 µM;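 active = activation at or above 40% of the spot to cytoplasm intensity ratio, with at least 20 cells analyzed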
Target sequence (P30989 whole entry, looked up): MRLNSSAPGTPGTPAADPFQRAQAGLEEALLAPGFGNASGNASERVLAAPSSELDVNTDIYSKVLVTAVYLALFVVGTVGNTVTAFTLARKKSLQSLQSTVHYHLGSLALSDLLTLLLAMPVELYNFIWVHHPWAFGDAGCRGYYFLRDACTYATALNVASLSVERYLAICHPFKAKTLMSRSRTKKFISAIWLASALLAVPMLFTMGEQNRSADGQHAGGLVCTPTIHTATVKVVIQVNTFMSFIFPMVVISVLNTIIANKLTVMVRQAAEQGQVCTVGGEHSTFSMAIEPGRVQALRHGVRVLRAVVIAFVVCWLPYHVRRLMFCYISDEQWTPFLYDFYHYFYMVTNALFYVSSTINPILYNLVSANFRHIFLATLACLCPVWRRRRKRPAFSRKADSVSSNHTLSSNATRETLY
MC4R barr agon – human MC4R agonism via beta-arrestin; hit rate 0.98% among 360,000; P32245; U2OS MC4R beta-arrestin complementation, luminescence; percent of melanotan II response, DMSO zero; activation, % at 8.9 µM;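 active = activation above a per-plate cutoff, the mean activation of sample wells on that plate plus 3 SD, cut at about 8% in these data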
PREPL inhibitor – inhibitors of human prolyl oligopeptidase-like enzyme PREPL | Q4J6C6 | recombinant PREPL, fluorescence polarization activity-based probe | inhibition, % at 5.96 µM | hit rate 0.68% among 320,000 | AID 2751; in the data active = inhibition above about 43%
OPRM1 ag – activates human mu opioid receptor in HTR2A counterscreen. shares compounds with HTR2A ag. U2OS OPRM1 beta-arrestin PathHunter, luminescence; DMSO 0%, DAMGO 9.3 µM 100%. activation, % at 9.3 µM. hit rate 5.3% among 2,300;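 active = mean activation above the mean of DMSO-only wells plus 3 SD, cut at about 0.5% in these data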
HTR2A ag conf – mouse HTR2A agonism confirmed. activation, % at 7.6 µM. hit rate 19% among 2,300. CHO-K1 PathHunter beta-arrestin recruitment, luminescence; DMSO 0%, 30 µM serotonin 100%. shares compounds with HTR2A ag. AID 624381;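 active = mean activation across triplicates above the hit threshold derived in the original primary screen, cut at about 15% in these data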
Numbers stand for hits. An excerpt weighted towards active compounds, which were near 2.7% of everything screened.

For CCCCC(c1nnnn1CC1CCCO1)N1CCN(c2nc3ccccc3s2)CC1 (stereo unspecified) the results were MC4R antagonist inactive, HTR2A ag 16.0, MC4R barr agon inactive, OPRM1 ag inactive and HTR2A ag conf inactive.
Screening O=[N+]([O-])c1ccc(N2CCN(c3ccc([N+](=O)[O-])cc3CO)CC2)c(CO)c1 returned Hep lipid drop inactive, MC4R antagonist inactive, HTR2A ag inactive, NTR1 ag inactive, MC4R barr agon inactive and PREPL inhibitor inactive.
For COc1ccccc1/C=C/C(=O)NCC(=O)n1nc(C)cc1C the results were Hep lipid drop inactive, MC4R antagonist inactive, HTR2A ag 19, NTR1 ag inactive, MC4R barr agon inactive, PREPL inhibitor inactive, OPRM1 ag inactive and HTR2A ag conf inactive.
Screening O=C(CSc1ccccc1)Nc1ccc(N2CCOCC2)cc1 returned MC4R antagonist inactive, HTR2A ag inactive, NTR1 ag inactive, MC4R barr agon inactive and PREPL inhibitor inactive.
CCOC(=O)Cc1nnc(NC(=O)C(CC)Sc2nncn2C)s1 (stereo unspecified) was read as Hep lipid drop inactive, MC4R antagonist inactive, HTR2A ag 14.4, NTR1 ag inactive, MC4R barr agon inactive, PREPL inhibitor inactive, OPRM1 ag inactive and HTR2A ag conf inactive.
For Cc1ccc(NC(=O)COC(=O)CCc2c(C)nc3ncnn3c2C)cc1C the results were MC4R antagonist inactive, HTR2A ag inactive, NTR1 ag inactive, MC4R barr agon inactive and PREPL inhibitor inactive.
Screening CCOc1ccc(-n2c(SCc3nc(-c4cccs4)no3)nnc2-c2ccncc2)cc1 returned Hep lipid drop inactive, MC4R antagonist inactive, HTR2A ag 29, NTR1 ag inactive, MC4R barr agon inactive, PREPL inhibitor inactive, OPRM1 ag inactive and HTR2A ag conf inactive.
For Oc1cccc(Nc2ccccc2)c1 the results were MC4R antagonist inactive, HTR2A ag inactive, NTR1 ag inactive, MC4R barr agon inactive and PREPL inhibitor inactive.
Screening O=C(c1ccco1)N1CCN(CCCCN2C(=O)c3ccccc3C2=O)CC1 returned MC4R antagonist inactive, HTR2A ag 17, NTR1 ag inactive, MC4R barr agon inactive, PREPL inhibitor inactive, OPRM1 ag inactive and HTR2A ag conf 54.
Screening Cc1cc(C)c(OCCCNCc2ccccc2)c(Br)c1 returned Hep lipid drop inactive, MC4R antagonist inactive, HTR2A ag 20, NTR1 ag inactive, MC4R barr agon inactive, PREPL inhibitor inactive, OPRM1 ag inactive and HTR2A ag conf inactive.
CCOC(=O)C1CCN(C(=O)CN(Cc2ccccc2)S(C)(=O)=O)CC1 was read as Hep lipid drop inactive, MC4R antagonist inactive, HTR2A ag inactive, NTR1 ag inactive, MC4R barr agon inactive and PREPL inhibitor inactive.
Screening CCOc1cccc(CNc2ccc(O)cc2)c1OCc1ccc(Cl)cc1 returned MC4R antagonist inactive, HTR2A ag inactive, NTR1 ag inactive, MC4R barr agon inactive and PREPL inhibitor inactive.
For Cc1cc(C(=O)CSc2nc3ccccc3[nH]2)c(C)n1CC1CCCO1 (stereo unspecified) the results were MC4R antagonist inactive, HTR2A ag 25.2, NTR1 ag inactive, MC4R barr agon inactive, PREPL inhibitor inactive, OPRM1 ag inactive and HTR2A ag conf inactive.
COc1ccccc1-c1noc(-c2ccccc2)n1 was read as Hep lipid drop inactive, MC4R antagonist inactive, HTR2A ag 17.9, NTR1 ag inactive, MC4R barr agon inactive, PREPL inhibitor inactive, OPRM1 ag inactive and HTR2A ag conf inactive.
C[C@@H](CN1C(=O)C(=O)NC[C@@H]1C)NC(=O)CC12CC3CC(CC(C3)C1)C2 was read as MC4R antagonist inactive, HTR2A ag inactive, NTR1 ag inactive, MC4R barr agon inactive and PREPL inhibitor inactive.
`Cc1c(Br)c([N+](=O)[O-])nn1CC(=O)Nc1ccc(C(N)=O)cc1` gave Hep lipid drop inactive, MC4R antagonist inactive, HTR2A ag inactive, NTR1 ag inactive, MC4R barr agon inactive and PREPL inhibitor inactive.
